High-throughput results: PubChem BioAssay, several laboratories
This is one part of a sample in which hits are shown more often than they occur.
ABCB1 block – inhibitors of human ABCB1 transporter, ABCG2 counter-screen. P08183. CCRF-Adr cells, JC-1 efflux, flow cytometry. inhibition, % at 6.6 µM. 190,000 tested, 0.067% active. AID 1326; in the data active means inhibition above about 40%;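 further: 0% = vehicle and 100% = reference inhibitor; higher value means more JC-1 retained so stronger ABCB1 efflux block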
TRPML3 agonist – human mucolipin-3 channel agonism | 220,000 tested, 0.29% active | activation, % at 3 µM | Q8TDD5 | HEK293 TRPML3-YFP, Fluo-8 calcium fluorescence; 100% = the carbachol control signal;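 active means activation above its plate's cutoff, the mean activation of the plate's test wells plus 3 SD, cut at about 12% in these data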;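 further: 0% = DMSO only wells and 100% = carbachol wells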
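Material: TRPML3-YFP stable HEK293 cells | Dosing: One concentration, 3 µM nominal, 0.3% DMSO | Timing: 125 s total fluorescence read per well | Technique: Fluo-8 calcium dye fluorescence, ex 470-495, em 515-575 nm | Measure: Percent activation from peak-to-basal fluorescence ratio, scaled between DMSO and carbachol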
ROMK mod – human ROMK K+ channel modulation, primary screen. 130,000 tested, 2% active. Tet-inducible ROMK, thallium flux fluorescence; actives lie on both sides. AID 1918. B-score at 10 µM. P48048;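 active means signal ratio slope over the read window, or its plate-corrected B-score, at least 3 SD from the plate mean, either direction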;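 further: B-score of the F/F0 ratio slope over 7 to 12 s after thallium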
Target sequence (P48048 whole entry, looked up): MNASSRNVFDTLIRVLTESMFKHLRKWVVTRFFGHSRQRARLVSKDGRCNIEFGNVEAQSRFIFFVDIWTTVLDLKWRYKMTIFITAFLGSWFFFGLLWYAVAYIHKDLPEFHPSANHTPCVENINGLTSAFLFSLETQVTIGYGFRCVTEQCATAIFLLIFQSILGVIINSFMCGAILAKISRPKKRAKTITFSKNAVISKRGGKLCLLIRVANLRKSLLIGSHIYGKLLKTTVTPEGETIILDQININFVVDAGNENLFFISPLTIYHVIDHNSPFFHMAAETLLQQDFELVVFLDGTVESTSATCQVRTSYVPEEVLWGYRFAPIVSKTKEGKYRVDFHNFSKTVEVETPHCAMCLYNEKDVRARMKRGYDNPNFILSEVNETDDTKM
zfTRPN1 agonist – agonists of zebrafish TRPN1 channel | HEK293 zebrafish TRPN1-YFP, Fluo-8 calcium fluorescence; 100% = response to 87 µM carbachol | activation, % at 3 µM | 220,000 tested, 0.18% active | AID 1424;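 active means activation above its plate's cutoff, the mean activation of test wells on that plate plus 3 SD, cut at about 19% in these data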;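 further: 0% = DMSO alone and 100% = 87 µM carbachol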
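Assay system: Zebrafish TRPN1-YFP in HEK293 cells | Incubation: Dye loading 1 h at 37 °C, then 30 min room temperature | Measured by: Kinetic Fluo-8 fluorescence, ex 470-495, em 515-575 nm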
ABCG2 inh – human ABCG2 inhibition, ABCB1 as counter-screen | IgMXP3 cells, JC-1 efflux, flow cytometry | inhibition, % at 6.6 µM | 190,000 tested, 0.1% active | AID 1325;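 active means inhibition above 80%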;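 further: 0% = DMSO and 100% = nicardipine control wells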
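test system = two drug-resistant human cell lines, ABCG2 and ABCB1 | amount = 3 million cells/mL final, two lines in 1:1 ratio | reagent = JC-1 transporter substrate | doses = one concentration, 6.6 µM final | incubation = 10 min at 25 °C | signal = flow cytometric JC-1 green MFI at 530 nm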
Biofilm kill mix – mixtures killing C. albicans biofilm. 120,000 tested, 0.02% active. C. albicans biofilm persisters + clotrimazole, fluorescence viability; primary screen in compound mixtures of four per well. inhibition, % at 7.6 µM;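 active means inhibition above 30.3% in the primary screen of four-compound pools, then above 30% when the compound was retested; inconclusive means passed the primary limit but could not be retested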;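 further: compounds exposed to preformed 24 h biofilms for 48 h; 0% = untreated biofilm control and 100% = clotrimazole plus chlorhexidine kill blank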
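Test system: C. albicans biofilms. Buffer or medium: RPMI/MOPS medium, pH 7.0. Timing: 48 h compound exposure at 37 °C. Technique: Alamar Blue fluorescence. Evaluation: percent inhibition of biofilm viability.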
ROMK hit retest – confirmation of human ROMK potassium channel modulators; ROMK thallium flux, fluorescence ratio; stronger effect = lower value; normalized thallium flux (F/F0 slope) at 10 µM; AID 1917; shares compounds with ROMK mod; 3,000 tested, 54% active;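 active means Flux at 10 µM at least 3 SD below or above vehicle control mean in one or both replicates; inconclusive means no clear call, values can overlap the other calls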
An asterisk follows results filed as active; ? = inconclusive; · = no result given.

SMILES	ABCB1 block	TRPML3 agonist	ROMK mod	zfTRPN1 agonist	ABCG2 inh	Biofilm kill mix	ROMK hit retest
O=C(OCn1nnc2ccccc2c1=O)c1cc(-c2ccccc2)nc2ccccc12	2	0	-0.033	0	18	11	·
CCCCC[C@H](O)/C=C/C1=C(CCCCCCC(=O)O)C(=O)CC1	1	1	·	-1	6	17	0.081
Clc1nc(Nc2ccc(N3CCOCC3)cc2)c2ccccc2n1	0	2	-0.93	2	5	29	·
CCCCc1ccc(NC(=O)C(=O)NCCN2CCN(Cc3ccc([N+](=O)[O-])cc3)CC2)cc1	1	1	2.3	1	0	11	·
NS(=O)(=O)c1ccc(NC(=O)CN2C(=O)C3C4C=CC(C4)C3C2=O)cc1 (centres undefined)	0	1	·	1	9	11	·
c1cc2c3c(cccc3c1)C(N1CCCCCC1)=N2	0	0	-2.1	0	3	·	·
COc1cc(CNC(C)(C)CO)cc(Br)c1OCc1ccc(Cl)cc1	1	3	-5.1*	3	9	8	0.056*
O=C(O)c1ccc(N2C(=O)c3cccc4c(C(=O)O)ccc(c34)C2=O)cc1	0	0	-0.97	-1	0	3	·
FCCCOc1ccc(CN2CCN(c3ccccc3F)CC2)cc1	0	1	0.082	-1	2	17	·
CC(C)CC(NC(N)=O)C(=O)NCc1ccccc1Cl (centres undefined)	0	0	0.98	0	0	9	·
CCOc1ccc(S(=O)(=O)NCCCN2CCCC2=O)cc1	0	1	0.84	1	-1	0	·
N=C1/C(=C\c2ccc(OC(=O)c3ccco3)cc2)C(=O)N=C2SC=NN12	0	0	-0.12	-1	3	19	·
Cn1c(N)c(C(=O)COC(=O)[C@@H]2CCCN2S(=O)(=O)c2ccc(Cl)cc2)c(=O)n(C)c1=O	0	2	-0.55	2	7	12	·
CC1CCCCC1NC(=O)CN1C(=O)c2cccc(N)c2C1=O (centres undefined)	0	1	-3.7*	0	0	8	0.056*
c1ccc(OCc2nc(-c3ccccc3)no2)cc1	0	-1	·	3	1	·	·
CC1CCN(S(=O)(=O)c2cc(Cl)ccc2Br)CC1	0	0	-0.54	-2	-6	·	·
Cc1cc(/C=N/n2cnnc2)c(C)n1-c1cc(Cl)ccc1Cl	0	-1	·	-3	0	·	?
CCOC(=O)c1cc[nH]c1C	-1	0	1.3	-1	0	2	·
CCN(CC)S(=O)(=O)c1cccc(C(=O)NC(Cc2c[nH]c3ccccc23)c2nnc3n2CCC3)c1 (centres undefined)	0	0	·	0	4	9	·
COC(=O)c1c(NC(=O)COC(=O)c2ccc(C)s2)sc2c1CCCCC2	1	2	·	2	4	12	·
COCCN(CCOC)C(=S)Nc1cc(S(=O)(=O)N(C)C)ccc1C	0	1	4.3*	0	1	10	0.082
COC(=O)N/N=C/c1cn(Cc2ccccc2F)c2ccccc12	·	1	-3.4*	0	·	15	0.059*
Cc1ccc(C(=O)NCc2nnc(SCC(=O)NC(C)c3ccccc3)n2C)cc1 (centres undefined)	0	0	-0.11	0	-1	20	·
Cc1ccc(N/C(N)=N/c2nc(CSc3nnc(C)s3)cc(=O)[nH]2)c(C)c1	-1	0	6.3*	-1	0	-18	0.086
CCOc1cccc(/C=C2\NC(=S)N(c3ccccc3)C2=O)c1O	·	7	·	14	·	13	0.058*
SMILES	ABCB1 block	TRPML3 agonist	ROMK mod	zfTRPN1 agonist	ABCG2 inh	Biofilm kill mix	ROMK hit retest
O=C(O)CCCCCN1C(=O)/C(=C\c2ccncc2)SC1=S	0	0	-4.1*	1	2	17	0.049*
Cc1ccccc1OCCc1c(C)[nH]c(=S)[nH]c1=O	0	1	1.7*	-1	0	-4	0.085
CC(=O)c1c(C)nn(C(C)CC(=O)O)c1C (centres undefined)	1	-1	·	0	4	·	0.076
O=C(Nc1ccc(Cl)cc1)OCc1cn(-c2ccccc2)nn1	0	1	0.28	0	1	10	?
Cc1onc(-c2ccccc2)c1C(=O)NC(=S)NNC(=O)c1cc(-c2ccc(F)cc2)n[nH]1	·	-1	-0.32	-2	·	15	·
CNC(=O)c1nnsc1S(=O)c1ccc(Cl)cc1 (centres undefined)	0	2	-8.8*	2	4	6	0.049*
N#Cc1ccc[n+](CC(=O)c2ccc(NC(=O)c3ccccc3)cc2)c1	·	1	·	0	·	15	·
CCN1C(=O)/C(=C\C=C\c2ccccc2[N+](=O)[O-])SC1=S	0	1	0.35	1	-1	10	·
COc1ccc(C2(O)CCN(CCCCOc3ccccc3)CC2)cc1	1	-1	-4.6*	-2	2	·	0.061*
CCCCN(CC)C(=O)CSc1nc2c(sc(=S)n2-c2ccc(OCC)cc2)c(=O)[nH]1	0	1	2.8*	2	-1	6	?
COc1cc2c(cc1OC)CN(c1nc(-c3cccnc3)nc3ccccc13)CC2	11	0	-0.16	-2	11	16	0.08
COc1ccccc1/C=N/N1C(=O)C(CC(=O)Nc2ccc([N+](=O)[O-])cc2OC)SC1=Nc1cccc(C)c1C (centres undefined)	0	1	2.7*	1	0	15	0.089
CCCCOc1ccc(NC(=O)C2CC=CCC2C(=O)O)cc1 (centres undefined)	·	0	0.51	0	·	·	·
CCOC(=O)C1(CCc2ccccc2)CCN(C(=O)CN2C(=O)CSC2=O)CC1	1	0	0.11	1	0	18	·
CCOC(=O)c1cc(NC(=O)CC(C)(C)CC(=O)O)ccc1N1CCCCC1	·	0	·	0	·	25	·
CCCC(=O)Nc1sc2c(c1C(=O)OC)C(C(=O)OC)CC2 (centres undefined)	5	0	·	0	4	14	·
CCCCN1C(=O)/C(=C/C=C2\SCCN2C)SC1=S	2	6	-3.3*	10	8	-8	0.052*
COc1cccc(/C=N/n2c(SC)nnc2-c2ccccc2)c1O	1	1	3.6*	1	5	·	0.081
CC1(C)C2CCC1(CS(=O)(=O)N1CCCc3ccccc31)C(=O)C2 (centres undefined)	0	2	-3.4*	-1	1	·	0.07
CC(C)(C)c1ccc(Cn2c(=N)n(CC(O)c3ccco3)c3ccccc32)cc1 (centres undefined)	0	1	-2.7*	5	1	2	0.051*
Cc1ccc(N=Cc2c(O)[nH]c3ccccc23)c([N+](=O)[O-])c1	1	0	-0.16	0	19	13	·
COc1cc(C(=O)Nc2ccc3c(c2)Cc2ccccc2-3)cc(OC)c1OC	0	1	0.14	0	1	12	·
CC(Oc1ccc(Cl)cc1Cl)C(=O)OCn1nnc2ccccc2c1=O (centres undefined)	0	1	3.7*	-1	1	·	0.083
COc1cc(/C=C(/C(=O)c2cccs2)c2nc3ccccc3[nH]2)ccc1O	-3	0	·	1	-2	·	0.055*
